From the EternaBench riboswitch data

Test system: MS2 coat protein
Test: apparent Kd, MS2 coat protein; higher = weaker binding; RNA-MaP array; FMN 200 µM where present
Method in brief: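 Green signal from SNAP-549-labelled MS2 coat protein was normalised to red-channel RNA signal and to the median Fmax of control clusters. The protein was titrated from 0.7 or 1.5 nM, doubling to 3 µM, without and then with constant ligand, over designs transcribed by stalled E. coli RNA polymerase on Illumina sequencing-chip clusters, in 100 mM Tris-HCl pH 7.5, 80 mM KCl, 4 mM MgCl2, BSA, DTT, yeast tRNA and Tween-20. The apparent Kd is the median of filtered per-cluster binding-curve fits.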

[1] = designed as: OFF switch for flavin mononucleotide, no ligand
[2] = ligand present: flavin mononucleotide, designed as: OFF switch for flavin mononucleotide
[3] = designed as: ON switch for flavin mononucleotide, no ligand
[4] = ligand present: flavin mononucleotide, designed as: ON switch for flavin mononucleotide

| Sequence | apparent Kd [1] [nM] | apparent Kd [2] [nM] | apparent Kd [3] [nM] | apparent Kd [4] [nM] |
| --- | --- | --- | --- | --- |
| GCGUGAAAUGUAGGAUAUGACACAGGAAACUGGUCAGAAGGACAUGAGGAUCACCCAUGUAAUAAGUUCAAGAAUAACACAUGC | 33.1 | 75.5 | – | – |
| UGUGCCGGAUCAGGAUAUCCACAGCGGCAAUCACAUGAGGAUCACCCAUGUGGAGAAGGGAUUCGCGAAUUAAUAUCUCGAUAA | 33.5 | 56.6 | – | – |
| UGAUCUCGGGUUAGGAUAUACUGACAACAUAGACAGUAGAAGGAACAUGAGGAUCACCCAUGUGCAUUAACCAU | 25.1 | 59.3 | – | – |
| GGAGAUUACUCAGGAUAUCGCUAGACCGACAUGAGGAUCACCCAUGUGGGUGACGCGGUGGGCUACGAGAAGGGAGAAGUGCCC | 11.5 | 11.7 | – | – |
| CGCCGACAUGAGGAUCACCCAUGUCACAUCUGGUCAGGAUAUGGUAUGAUUUGGCUAUUGCCAGAAGGGACCUCAG | – | – | 48.9 | 28 |
| UUAUUACAUGAGGAUCACCCAUGUUUAGUGGUGACAGGAUAUACGAAAAAAAAAAAAAAAGUAGAAGGGUCUUAUU | – | – | 503 | 742 |
| GACUGAUUGUAGAAGGUACUUGAAAAUAUAUAAUAUCUCAUGUGACAUGAGGAUCACCCAUGUAGUAAGGAUAUACAUAUCACA | – | – | 17.7 | 17.9 |
| CGCAUGCGUAGUAUUAGUUGCUGACAGGAUAUGACAUGAGGAUCACCCAUGUGAAUUAAGAAGAGUCAGAAGGGUCACGUUGCG | 11.6 | 10.6 | – | – |
| AUCUUGAGAGGAUAUACAUGAGGAUCACCCAUGUUGCUAACACCAUGAGCUCAUUUACGUAGAAGGCUCAUUUG | 18 | 18.6 | – | – |
| CCGGAAUCCUAGGAUAUGCUAGACGAGAGUCUAGCAGAAGGAGGAACAUGAGGAUCACCCAUGUGUCCUACCGG | 17.7 | 21 | – | – |
| UACAGACAUGAGGAUCACCCAUGUGAGGAUAUCCAUAACGAUAUUACAAGUAUGACAGGGAGAAGGCACAGCAA | 41.3 | 52 | – | – |
| AUUAGGUCAGGAUAUACAUGAGGAUCACCCAUGUAGGUGGAACCUUUAUCGGGUGACCGUAGAAGGGACAUCAA | 41.1 | 76.3 | – | – |
| UUCAAAUUCGUAGGAUAUGUAUAAAUUAUCUACAUGAGGAUCACCCAUGUUUUCAUUUUAAAUUGACAGAAGGACGUAAUCUUA | – | – | 16.4 | 7.87 |
| AUGUUAGGAGGAUAUCGAUUUCAGGACAUGAGGAUCACCCAUGUACUAAAAGUCGUGGUUCGAGAAGGCCUAACUU | 17.5 | 23.5 | – | – |
| GGGUUACAUGAGGAUCACCCAUGUGAGGAUAUGAUACUAUGUACUUCGGUACAUAGUAUCAGAAGGCACAUAAA | 124 | 122 | – | – |
| AAAAAACAUGAGGAUCACCCAUGUAAGGAUAUGCAAAAAAAAAAAAAAAAAAAAAAAAGCAGAAGGUACAAAAA | 34.2 | 62 | – | – |
| UCCAGGUAAGGAUAUGGGCUGGACACCGGGUACGGCCAGCACCAGAAGGUACAUGAGGAUCACCCAUGUGUUCC | 54.5 | 274 | – | – |
| UGACAUAUAUAGAAGGGUAUGUGGGAAUUACAUGAGGAUCACCCAUGUUUUAUAGGAUAUGUAUAUAGUUUUUAAUCAAGUUUA | 35.1 | 26.9 | – | – |
| CUGCUUCGCUAAGGAUAUCACAUUGUCGAUCUGCGUGCAGCCUCCUGACAUGAGGAUCACCCAUGUGAGAAGGUAGACGACGUG | 19.4 | 22.5 | – | – |
| AGGUAAGAGUUAAUUGUGACGGUGAGAAGGCAAAAGGUUGUGAUUAACAUGAGGAUCACCCAUGUUGAGGAUAUCACCACCUUC | 6.95 | 8.81 | – | – |
| UUGAACAUAGGAUAUAGUUGUUUGUACAUGAGGAUCACCCAUGUUAUGUAUGUUUUGUUUCUAGAAGGAUGUUGAU | 37.7 | 32.3 | – | – |
| AAAACGGUAGGAUAUACAGUCCGUUGUCGAAUGAUGAAAAGACAUGAGGAUCACCCAUGUAGAAGGACCGAAAA | 54.8 | 125 | – | – |
| UGGUACUAGGGAGGAUAUGGGAAGAUACAUGAGGAUCACCCAUGUUUAGGAAUGCCGAGAGGCAACUAGAAGGCCCUAGUACCU | – | – | 832 | 46.1 |
| GCAGGUAUACGAGGAUAUGGGUGGUACGGACAUGAGGAUCACCCAUGUCUCCCAGAAGGCGUAGCCUAACAUUAAGAGCAGGAG | – | – | 122 | 22.5 |

| Sequence | apparent Kd [1] [nM] | apparent Kd [2] [nM] | apparent Kd [3] [nM] | apparent Kd [4] [nM] |
| --- | --- | --- | --- | --- |
| GGAUCCAACACAGGAUAUGCUGGACUUUGUCCAGCAGAAGGGUGUACAUGAGGAUCACCCAUGUAUUGGAUCCAUAUAUUUAAU | – | – | 996 | 80.8 |
| GCAGCUAUUAUUAUACAUGAGGAUCACCCAUGUUACAUGUGUAAGGAUAUUGAUGUUUAUAUAAUCAAGAAGGUACGAUGCUGC | – | – | 12.6 | 8.59 |
| GGCGAACGGGCUUACAUGAGGAUCACCCAUGUAGACUCAUGGUAGGAUAUGCUGUACUUUGUACAGCAGAAGGGCCGGUGAGCU | – | – | 65.8 | 38.7 |
| AAAUUUAACGAAGGAUAUGGUGACAUGAGGAUCACCCAUGUUAAUUUUGUGAUCUUGUUUAAGUUCCAGAAGGUCGUAUACAUA | 210 | 600 | – | – |
| UUAAUUAAUUAAUUGCAGAAUUACAUGAGGAUCACCCAUGUAUAGGAUAUCGUCAGGAAUACUGACGAGAAGGAUACAAACUGC | 17.9 | 20.7 | – | – |
| UAAUAAAGUGUGAGGAUAUGCUGGUCCUUGGAUCAGCAGAAGGCACAUGAGGAUCACCCAUGUAAUAUAUAAAU | 97.2 | 292 | – | – |
| UCCUUCUGUUGAGGAUAUGUAAGACAGCGGCCGCUAUGGCAGCACGCUGAUACAGAAGGCAACAUGAGGAUCACCCAUGUUCAA | 18.9 | 146 | – | – |
| CAGCGGAGCCUAGGAUAUGCGACAUGAGGAUCACCCAUGUACGCCAAAACGUCACCAUGGGUCUCGCAGAAGGAGGAAACACUG | 54.7 | 24.3 | – | – |
| AUCAGCUCGUCAGGAUAUACGUCGCUGCGUCAGCAGUGUGGUAAGAUCACAUGAGGAUCACCCAUGUAGAAGGGACGAGCUGAU | 19.3 | 374 | – | – |
| UUAUUAUAUGUAGGAUAUGCAUAUUGUUGUUAUGCAGAAGGACAUGAGGAUCACCCAUGUAUAUUAUUGUUAUAUAUUAUAUAU | 23.4 | 36.7 | – | – |
| AAAUUAAGAAGAGGAUAUUGACAUGAGGAUCACCCAUGUAUUUGGGAAUGUUUACUGAAUUCUUACGAGAAGGUUUACGAACUU | 191 | 132 | – | – |
| CGCCUGGGAGGAUAUCCAAUAUAUGACAUGAGGAUCACCCAUGUUUCCACUCGUACCUCCGGAGAAGGCCCUGCGU | 22.2 | 23.5 | – | – |
| GUAGGAAUCACAGGAUAUGCAUGCGCCGCUUCGAUCUACAUGAGGAUCACCCAUGUGUGGUCCGUGUAGAAGGGUGUUUGCUAC | – | – | 80.8 | 34.7 |
| UGUCCUUGAGGCUCGGACGUGUCGCCAGAAGGCAAUUUCUGACAUGAGGAUCACCCAUGUCCAAUUGAGGAUAUGGCUGCGAAG | – | – | 27.2 | 7.52 |
| CCUUUGAAGAUCCUAGUUUUCGACAUGAGGAUCACCCAUGUGCAGGAUAUCGUGCCAGUGAUGUGCGAGAAGGGCAGUCUCUGC | 110 | 112 | – | – |
| GUGCAUGUGCGAACUAACCCACAUGAGGAUCACCCAUGUAGGAGAAGGGUCCGGAGGUGCCGUGGACAGGAUAUCCUACGCCUG | 23.2 | 30.9 | – | – |
| UUGCCACAUGAGGAUCACCCAUGUGAGGAUAUGGCCUGUUUGGCGUGAGCUGGUUCUGUCAGAAGGCGCGUGGG | 45.9 | 51.3 | – | – |
| CAGGUAGACUGAGGAUAUACAGACCUAGUCUAUCUAGGUCAAGUCCUUACAUGAGGAUCACCCAUGUAGAAGGCAGUCUGCCUG | 19.5 | 52.7 | – | – |
| GUCCUUUCUGAGGAUAUUAUUUUUUUCGAUUGAUAAGAAGGCAGUACAUGAGGAUCACCCAUGUGGGUUGUCUG | 26.8 | 28.3 | – | – |
| AACGCGUCAGGAUAUAGCGUAAUUUAGGUAGUACGACCAUACUAGAAGGGACAUGAGGAUCACCCAUGUGGGUA | 212 | 118 | – | – |
| UGGCACCGAGGAUAUACAUGAGGAUCACCCAUGUUCGGAAAGCAUACGGUGGCUUGCUGUAGAAGGCGGGCCAC | 16.2 | 13 | – | – |
| UGUUGUAUUACAGGAUAUCUAUGAUUUUUUUUUAGAGAAGGGUAUUCACAUGAGGAUCACCCAUGUAUAUACGAGGAAGUUGUG | – | – | 51.4 | 62 |
| AGCUGUGGCCGAGGAUAUCUGUCUCAUAAAACCGAAAUAUAAUCGGACAUGAGGAUCACCCAUGUAGAGAAGGCGGUCUCAGCA | 21.3 | 83.7 | – | – |
| AAAAAACAUGAGGAUCACCCAUGUAAAAAAAAUGGAGGAUAUUGGAAAAAAAAAAAAAAACGAGAAGGCUAAAAAA | – | – | 84.4 | 71.1 |
